Compound activity: PubChem BioAssay, Broad Institute
AF4-AF9 inh – blocks AF4 peptide binding to human AF9. inhibition, % at 10 µM. 350,000 tested, 0.47% active. AlphaScreen, biotin-AF4 peptide binding to FLAG-AF9. AID 651704. P42568;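 active means every replicate reaching a set inhibition limit, whatever the replicate mean, cut at about 25% in these data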;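 further: 0% = plate neutral control median and 100% = total signal loss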
Target sequence (P42568 whole entry, looked up): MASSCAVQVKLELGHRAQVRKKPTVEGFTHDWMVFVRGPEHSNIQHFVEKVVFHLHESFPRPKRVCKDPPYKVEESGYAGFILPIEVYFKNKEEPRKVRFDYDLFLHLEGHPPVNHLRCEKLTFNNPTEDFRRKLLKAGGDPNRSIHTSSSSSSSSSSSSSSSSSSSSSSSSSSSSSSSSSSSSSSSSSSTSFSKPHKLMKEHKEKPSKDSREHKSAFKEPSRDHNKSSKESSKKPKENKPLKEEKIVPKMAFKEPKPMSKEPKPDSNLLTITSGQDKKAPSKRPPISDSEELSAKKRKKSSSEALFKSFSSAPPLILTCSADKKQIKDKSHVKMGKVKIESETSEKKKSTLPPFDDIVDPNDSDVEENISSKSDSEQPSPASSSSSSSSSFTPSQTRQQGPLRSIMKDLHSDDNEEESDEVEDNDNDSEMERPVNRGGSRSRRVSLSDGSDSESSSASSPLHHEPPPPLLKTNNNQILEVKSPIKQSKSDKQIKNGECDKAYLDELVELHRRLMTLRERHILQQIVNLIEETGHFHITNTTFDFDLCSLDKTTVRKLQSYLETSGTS
EWS-Fli block – EWS/Fli transcriptional activity inhibition; 350,000 tested, 0.67% active; A673 NR0B1-luciferase reporter, viability-normalised; AID 651661; inhibition, % at 12.6 µM;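 active means mean inhibition of at least 50% after viability correction, with every replicate also passing that limit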;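 further: firefly luciferase signal divided by Alamar Blue viability fluorescence both relative to DMSO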
XiGFP reactiv – activators of X-chromosome reactivation in mouse fibroblasts. XiGFP mouse fibroblasts, % GFP-positive cells imaging, 3 d; cells co-treated with 5-aza-dC sensitizer; scaled so ellipticine positive control = 100%. activation, % at 7.58 µM. 360,000 tested, 0.055% active. AID 743238;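 active means mean normalized replicate activation at least 10% and every replicate at or above 10%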;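 further: 0% = median of on-plate neutral control wells and 100% = ellipticine 6 µM median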
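material = 68-5-11 XiGFP fibroblast line | medium = DMEM plus 5-aza-dC sensitizer | schedule = 3 days compound exposure | benchmarks = positive control ellipticine, 6 µM final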
GSIS activator – primary screen for activators of insulin secretion dependent on glucose, INS-1E cells, GLuc reporter luminescence. INS-1E GLuc reporter insulin secretion, 2-3 h. activation, % at 16.6 µM. 370,000 tested, 0.61% active. AID 743287;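 active means lowest replicate activation of at least 40%, so every replicate reaches that level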;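 further: 0% = median of neutral control wells and 100% = median of IBMX positive control wells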
PGC1a acetyl inh – lowers PGC1a acetylation signal in U2OS cells | AlphaScreen anti-acetyl-lysine; with virally co-expressed GCN5 acetyltransferase | inhibition, % at 15.6 µM | 350,000 tested, 0.17% active;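 active means every replicate shows inhibition of at least 40%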;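 further: 0% = neutral control wells and 100% = positive control wells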
PAX8 reporter – inhibitors of PAX8 transcriptional activity in RMG-I cells; inhibition, % at 12.6 µM; 360,000 tested, 1.2% active; RMG-I TPO-luciferase reporter, SteadyGlo, 24 h; AID 652154;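 active means mean replicate inhibition at least 60% with every replicate also reaching 60%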;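 further: luciferase light reporting Pax8 driven TPO promoter activity; plate controls were median of neutral control wells for no effect and mitoxantrone controls for full effect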
Numbers without * were called inactive; u = inconclusive; x = no result shown. The list is not random: actives were taken first. Their share in the collection is about 2.1%.

SMILES | AF4-AF9 inh | EWS-Fli block | XiGFP reactiv | GSIS activator | PGC1a acetyl inh | PAX8 reporter
COc1ccc2c3c([nH]c2c1)[C@H](CO)N(Cc1cc(F)ccc1F)CC31CN(C(C)=O)C1 | -8 | -7 | 0 | -3 | 8 | -22
Cc1[nH]c2ccccc2c1/C=N/Nc1nncn1N | -3 | -50 | 0 | -10 | x | -45
CNC[C@@H]1Oc2ccc(NC(=O)NC(C)C)cc2CC(=O)N(C)C[C@H]1C | x | x | 0 | 4 | x | x
COc1cc(/C=C2\SC(=O)N(CC(=O)Nc3cccc(C)c3)C2=O)ccc1OC(C)C(=O)O (centres undefined) | 0 | 6 | 0 | -9 | 6 | 20
CC(C)C[C@H]1CNC(=S)N1C[C@H]1CCCN1C[C@H](Cc1ccc(O)cc1)N1C[C@H](Cc2ccc(O)cc2)N(CC2CCCCCC2)C1=S | -1 | 22 | 0 | 1 | -15 | 73*
O=C(Nc1ccc(F)cc1)N[C@H]1CC[C@H](CCNC(=O)c2cc(Cl)cc(Cl)c2)O[C@H]1CO | -1 | 2 | 0 | -1 | -2 | 87*
O=C(C[C@@H]1C[C@@H]2c3cc(NS(=O)(=O)c4ccc(F)cc4)ccc3O[C@@H]2[C@H](CO)O1)NCc1ccc(Oc2ccccc2)cc1 | -4 | 25 | 0 | -18 | -1 | 56
C[C@H](CO)N1C[C@H](C)[C@@H](CN(C)S(=O)(=O)c2cn(C)cn2)OCCCC[C@H](C)Oc2ccc(NC(=O)C3CCCCC3)cc2C1=O | -2 | 0 | -1 | 15 | x | 2
O=C(Nc1ccc(C(F)(F)F)cc1)Nc1ccc2c(c1)[C@H]1C[C@H](CC(=O)N3CCc4ccccc4C3)O[C@H](CO)[C@H]1O2 | -3 | 15 | 0 | -9 | -4 | 82*
Cc1ccc(NC(=S)NCC2CCN(C(C)c3ccccc3)C2)cc1C (centres undefined) | 25* | 1 | 0 | -16 | 15 | 10
CO[C@@H]1CN(C)C(=O)c2ccc(NC(=O)c3ccc(-c4ccccc4)cc3)cc2OC[C@@H](C)NC[C@H]1C | 11 | 42 | 0 | 32 | 0 | 68*
N#Cc1c2ccc([N+](=O)[O-])cc2[n+]([O-])n1-c1ccccc1 | -3 | 62* | 1 | 0 | 9 | 68*
C[C@@H]1CN([C@H](C)CO)C(=O)c2cc(NC(=O)Nc3ccc(F)cc3)ccc2O[C@@H](C)CCCCO[C@H]1CN(C)S(=O)(=O)c1ccc(Cl)cc1 | -1 | -15 | 0 | 39 | -27 | 76*
N/C(=N\OC(=O)c1ccccc1Br)c1cccc([N+](=O)[O-])c1 | -1 | -33 | 0 | 41* | -2 | -94
CCC/C(=C1/c2ccccc2C(=O)N1c1ccccc1)c1ccc2c(c1)OCCO2 | x | 62* | 0 | -7 | 4 | 36
O=C(CSc1ncnc2scc(-c3ccccc3)c12)Nc1ccc(C(=O)O)cc1 | -28 | 8 | 0 | 147* | 8 | -1
CC(=O)N1CC2(C1)[C@@H](c1ccc(-c3ccccc3C)cc1)[C@H](CO)N2C(C)=O | x | x | 0 | -12 | x | x
C[C@@H]1CCCCO[C@H](CN(C)C(=O)C2CCCCC2)[C@H](C)CN([C@H](C)CO)C(=O)c2cc(NC(=O)Nc3ccccc3)ccc2O1 | 3 | -1 | x | x | 5 | -1
O=[N+]([O-])c1ccc(Nc2ccc(N3CCOCC3)cc2)c([N+](=O)[O-])c1 | -5 | 11 | 0 | -5 | 7 | 90*
COc1ccccc1-c1cnc2c(c1)C(=O)N([C@H](C)CO)C[C@@H](C)[C@H](CN(C)Cc1cncnc1)O2 | -6 | -21 | 0 | 7 | 9 | x
O=C(c1cccnc1)N1CC2(C1)[C@@H](c1ccccc1)[C@@H](CO)N2Cc1cccnc1 | 0 | -1 | 0 | 9 | -1 | -33
Cc1ccc(S(=O)(=O)N(C)C[C@H]2OCCCC[C@@H](C)Oc3ccc(NS(=O)(=O)c4ccccc4)cc3C(=O)N([C@@H](C)CO)C[C@@H]2C)cc1 | -1 | -7 | 0 | 6 | -14 | 10
CCN1[C@H](C(=O)Nc2nccs2)[C@@H](CO)[C@@H]2Cn3c(ccc(/C=C/c4ccccc4)c3=O)[C@@H]21 | -23 | 7 | 0 | -5 | -5 | 1
C[C@H](CO)N1C[C@H](C)[C@H](CN(C)S(=O)(=O)c2ccc(Cl)cc2)OCCCC[C@H](C)Oc2ccc(NS(=O)(=O)c3ccccc3)cc2C1=O | -10 | 7 | 0 | -7 | -11 | 72*
C=CCNc1nc(Nc2ccc(OC)cc2)nc(OC)n1 | x | x | x | 9 | -4 | x
SMILES | AF4-AF9 inh | EWS-Fli block | XiGFP reactiv | GSIS activator | PGC1a acetyl inh | PAX8 reporter
CC(C)c1ccc(/C=C(\c2nc3ccccc3[nH]2)S(=O)(=O)c2ccccc2)cc1 | x | x | 3 | -19 | x | 87*
COc1cc2oc3ccc(C#Cc4ccc(N)cc4)cc3c(=O)c2cc1OC | -2 | -1 | 0 | 17 | x | -105
OC(c1ccccc1)(c1ccccc1)C1CCN(CCCOc2ccc3c(c2)CCCC3)CC1 | 5 | 47 | 0 | 762* | x | u
C[C@@H]1CCCCO[C@@H](CN(C)S(=O)(=O)c2ccccc2)[C@H](C)CN([C@H](C)CO)C(=O)c2cc(NC(=O)Nc3ccc(C(F)(F)F)cc3)ccc2O1 | 2 | 12 | 0 | 19 | 5 | 89*
COc1ccc2c3c(n(C)c2c1)[C@H](CO)N(C(=O)c1ccccc1)CC31CN(Cc2ccccc2OC)C1 | 45* | -5 | 0 | 3 | -16 | x
CC(C)NC(=O)Nc1ccc2c(c1)C(=O)N([C@@H](C)CO)C[C@@H](C)[C@H](CN(C)S(=O)(=O)c1cn(C)cn1)O2 | -2 | -5 | 0 | 11 | -4 | x
NS(=O)(=O)c1cccc(-n2cnnn2)c1 | 4 | 2 | 40* | 1 | 5 | 2
CCN(CC)S(=O)(=O)c1ccc(/C=C/C(=O)OCC(=O)NC(=O)C2COc3ccccc3O2)cc1 (centres undefined) | -1 | -14 | 0 | -12 | x | -14
Cc1ccc(NC(=O)C2CCCN(S(=O)(=O)c3cccc4nonc34)C2)cc1 (centres undefined) | -2 | 5 | 0 | 7 | 1 | -4
NS(=O)(=O)c1ccc(CCN2C(=O)/C(=C\c3ccc(Cl)cc3)SC2=S)cc1 | x | x | 0 | 16 | x | 112*
C[C@H](CO)N1C[C@H](C)[C@H](CN(C)S(=O)(=O)c2cn(C)cn2)Oc2c(NC(=O)NC3CCCCC3)cccc2C1=O | -4 | -1 | 0 | 10 | 2 | x
COc1ccc([C@H]2CC=CC[C@@H](C)Oc3ccccc3C(=O)N(C)[C@H](C(C)C)C(=O)N2)c(OC)c1 (mixture of isomers) | x | x | 0 | -18 | x | x
Cc1[nH]c2ccccc2c1C(c1ccccn1)N1CCCC1 (centres undefined) | 0 | 0 | 0 | 14 | 16 | 9
CCOC(=O)c1c(NC(=O)/C=C/C(=O)O)sc(C)c1-c1ccc(C(C)(C)C)cc1 | 1 | 24 | 0 | -9 | 47* | 18
CC(=O)Nc1ccc(NC(=O)C(C)OC(=O)c2ccccc2Sc2ccccc2C#N)cc1 (centres undefined) | 96* | -1 | 0 | -5 | x | -16
O=C(N[C@H]1CC[C@@H](CC(=O)N2CCCCC2)O[C@@H]1CO)c1ccc2c(c1)OCO2 | 0 | 2 | 0 | -7 | -2 | -8
O=C1CC(C(=O)N2CCCc3ccccc32)CN1c1ccc(F)cc1 (centres undefined) | 7 | -18 | 0 | -3 | 8 | 16
CC(=NNc1nc2ccccc2o1)c1ncccn1 | 13 | -1 | 0 | -7 | -24 | 74*
C[C@@H]1CN([C@@H](C)CO)C(=O)c2cc(NC(=O)c3ccncc3)ccc2O[C@@H](C)CCCCO[C@@H]1CN(C)Cc1ccc(C(F)(F)F)cc1 | 1 | 18 | 0 | -16 | x | 23
COc1cc2nc(N3CCN(c4cc(C)ccc4C)CC3)nc(N)c2cc1OC | 23 | 60* | 0 | 221* | x | 31
O=C1c2cccc(NCCNCCO)c2C(=O)c2cccc(NCCNCCO)c21 | 46* | 59* | 0 | 6 | x | 10
